From ChEMBL document CHEMBL1148795 (J Med Chem, 2007)
Active and inactive are the calls of the source. The calls are words filed in the database; no cut-off is given here.

How the values were obtained:
[1] = test system: Human immunodeficiency virus 2; assay: Antiviral activity against HIV2 ROD in human MT4 cells by MTT assay
[2] = Cytotoxicity against human MT4 cells by MTT assay; assay type: cell-based
[3] = test system: Human immunodeficiency virus 1; assay: Antiviral activity against HIV1 3B in human MT4 cells by MTT assay; conditions: for EC50: Human immunodeficiency virus 1, 3B
[4] = biological target: Human immunodeficiency virus type 1 reverse transcriptase (Human immunodeficiency virus 1, UniProt Q72547); assay: Inhibition of HIV1 reverse transcriptase
[5] = test system: Human immunodeficiency virus 1; assay: Antiviral activity against HIV1 RF in human CEM-SS cells by XTT assay; assay type: functional, organism-based; conditions: for EC50: Human immunodeficiency virus 1, RF
[6] = Cytotoxicity against human CEM-SS cells by MTT assay; assay type: cell-based
[7] = Metabolic stability in rat plasma; assay type: ADME, cell-free
Summary of the method: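 Compounds were incubated in reconstituted rat plasma (two lots, checked with a control compound), with 1,1-diphenylethylene as internal standard. Aliquot supernatants were analysed by HPLC with UV detection. Half-lives came from regression fits of concentration versus time and were averaged over at least two replicates.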

[8] = test system: Human immunodeficiency virus 1; assay: Antiviral activity against HIV1 with RT K103N mutation; assay type: functional, organism-based
Summary of the method: (§1)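 Cytoprotection assay in CEM-SS cells infected with HIV-1 strains engineered to carry the NNRTI-resistance RT mutation (K103N or Y181C). Activity is expressed as the EC50 for protection of the cells from virus-induced cytopathic effect.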

[9] = test system: Human immunodeficiency virus 1; assay: Antiviral activity against HIV1 with RT Y181C mutation; assay type: functional, organism-based
Summary of the method: as §1

Compound | Activity [1] | CC50 [2] [µM] | EC50 [3] [µM] | IC50 [4] [µM] | Activity [5] | CC50 [6] [µM] | half-life [7] [h] | EC50 [8] [µM] | EC50 [5] [µM] | EC50 [9] [µM] | Activity [3]
COc1c(C)cc(/C(=C\CCc2nnc(C)o2)c2cccc(C#N)c2)cc1C(=O)SC | inactive | 8.4 | 1.4 | 9.3 | inactive | 2.7 | 3.68 |  |  |  | 
COc1c(C)cc(/C(=C\CCc2nnc(C)o2)c2cc(C)c3onc(OC)c3c2)cc1C(=O)SC | inactive | 4.4 | 0.81 | 0.9 |  | 2.1 | 18.2 | > 50 | 0.52 | > 100 | 
COC(=O)c1cc(/C(=C\CCc2nnc(C)o2)c2cc(C)c3on(C)c(=O)c3c2)cc(C)c1OC | inactive | 41 | 2.7 | 7.4 |  | 7.7 | 3.66 | > 50 | 3 | > 100 | 
COC(=O)c1cc(C(=CCCc2nnc(C)o2)c2cc(C)c(OC)c(C(=O)OC)c2)cc(C)c1OC | inactive | 37 |  | 71 |  | 40 | 0.055 |  |  |  | 
COc1c(C)cc(/C(=C/CCc2nnc(C)o2)c2ccc(C#N)cc2)cc1C(=O)SC | inactive | 3.2 |  | 48 | inactive | 1.2 |  |  |  |  | inactive
COC(=O)c1cc(/C(=C\CCc2nnc(C)o2)c2ccc(C#N)cc2)cc(C)c1OC | inactive | 16 | 2 | 24 |  | 28 | 0.75 |  | 3 |  | 
COC(=O)c1cc(C(=CCCc2nnc(C)o2)c2cc(C)c(OC)c(C(=O)SC)c2)cc(C)c1OC | inactive | 3.9 |  | 32 | inactive | 13 | 1.3 |  |  |  | inactive
COC(=O)CCC/C=C(\c1cc(C)c(OC)c(C(=O)OC)c1)c1cc(C)c2onc(OC)c2c1 |  |  |  | 0.91 |  |  |  |  |  |  | 
COC(=O)c1cc(/C(=C\CCc2nnc(C)o2)c2cccc(C#N)c2)cc(C)c1OC | inactive | 8.1 |  | 29 | inactive | 4.5 | 1.89 | > 50 |  | > 100 | inactive
COc1c(C)cc(C(=CCCc2nnc(C)o2)c2cc(C)c(OC)c(C(=O)SC)c2)cc1C(=O)SC | inactive | 5.9 |  | > 100 | inactive | 8.1 |  |  |  |  | inactive
COc1c(C)cc(/C(=C\CCCc2nnc(C)o2)c2ccc(C#N)cc2)cc1C(=O)SC | inactive | 36 | 0.36 | 3.2 |  | 8.9 | 0.75 | 2.3 | 0.6 | > 100 | 
COC(=O)CCCC=C(c1cc(Br)c(OC)c(C(=O)OC)c1)c1cc(Br)c(OC)c(C(=O)OC)c1 | inactive | 91 |  |  |  | 13 | 0.103 |  |  |  | 
COc1c(C)cc(C(=CCCc2nnn(C)n2)c2cc(C)c(OC)c(C(=O)SC)c2)cc1C(=O)SC | inactive | 7 |  | 67 |  | 33 |  |  |  |  | inactive
COc1c(C)cc(C(=CCCCc2nnc(C)o2)c2cc(C)c(OC)c(C(=O)SC)c2)cc1C(=O)SC | inactive | 4.4 | 1.3 | 6.7 |  | 5.3 | 1.27 | > 50 | 2.2 | > 100 | 
COC(=O)c1cc(/C(=C/CCc2nnc(C)o2)c2cc(C)c3oc(=O)n(C)c3c2)cc(C)c1OC | inactive | 13 | 0.44 | 1 |  | 3.2 |  | > 50 | 0.43 | > 100 | 
COc1c(C)cc(/C(=C/CCCc2nnc(C)o2)c2cc(C)c3onc(OC)c3c2)cc1C(=O)SC | inactive | 1.1 |  | 5.2 | inactive | 0.78 |  | > 50 |  | > 100 | inactive
COc1c(C)cc(/C(=C/CCc2nnc(C)o2)c2cccc(C#N)c2)cc1C(=O)SC | inactive | 3.8 |  | 55 | inactive | 1.3 |  |  |  |  | inactive
COc1c(C)cc(/C(=C/CCCc2nnc(C)o2)c2cc(C)c3on(C)c(=O)c3c2)cc1C(=O)SC | inactive | 25 |  | > 100 | inactive | 12 |  |  |  |  | inactive
